What all share (format): functional, cell-based
Assay [1] can be described thus: Antiproliferative activity against human HL60 cells after 72 hrs by MTT assay. The following applies: HL-60, 72 h. Summed up:
(§1)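 Cells grown in RPMI-1640 with heat-inactivated 10% FBS, penicillin 100 units/mL and streptomycin 100 μg/mL, at 37 °C under 20% O2, 5% CO2. Compounds dissolved in DMSO at 10.0 mg/mL (stock), then diluted. Cells were plated for 24 h, exposed to a range of concentrations for 72 h, and viability was read by MTT. IC50 is 50% absorbance inhibition versus control cells; means of three experiments.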
In general terms: Tetrazolium dyes change colour on reduction, which living cells bring about.

The subject of the next assay is KB. As to the kind of experiment: Antiproliferative activity against human KB cells after 72 hrs by MTT assay. Summed up:
as §1

Assay [2] in a line: Antiproliferative activity against human SMMC7721 cells after 72 hrs by MTT assay. The following applies: SMMC-7721, 72 h. Summed up: as §1
Assay [3] in a line: Antiproliferative activity against human HCT116 cells after 72 hrs by MTT assay. Conditions: HCT-116, 72 h. Summed up: as §1
The subject of the next assay is A549. As to the kind of experiment: Antiproliferative activity against human A549 cells after 72 hrs by MTT assay. The following applies: A549, 72 h.

pIC50: −log10 of the molar value.

24 compounds from ChEMBL document CHEMBL3399927, “Identification of novel inhibitors of Aurora A with a 3-(pyrrolopyridin-2-yl)indazole scaffold” (Bioorg Med Chem, 2015) can be followed below.

One may read the pIC50 as the IC50 on a negative log10 scale, so that one unit is a factor of ten. High values mean a small IC50, low ones a large IC50. For `CN(c1ccc2[nH]c(-c3n[nH]c4ccccc34)cc2n1)S(=O)(=O)c1cccc([N+](=O)[O-])c1`, the pIC50 was 5.44 in assay [1]; 5.23 in the assay with KB; 5.29 in assay [2]; 4.87 in assay [3]; 4.70 with A549.
For the compound `CN(C(=O)c1ccco1)c1ccc2[nH]c(-c3n[nH]c4ccccc34)cc2n1`, the pIC50 is 5.34 in assay [1]; 4.71 in the assay on KB; 4.55 in assay [2]; 4.52 in assay [3]; 4.81 in the assay on A549.
The corresponding values for `CN(c1ccc2[nH]c(-c3n[nH]c4ccccc34)cc2n1)S(=O)(=O)c1ccc(OC(F)(F)F)cc1` are 5.93, 5.88, 5.15, 5.22 and 5.10.
For `CN(C(=O)c1ccccc1)c1ccc2[nH]c(-c3n[nH]c4cc(Cl)ccc34)cc2n1`, in that order: 5.25, 5.25, 4.95, 4.88 and 5.02.
The corresponding values for `CC(=O)N(C)c1ccc2[nH]c(-c3n[nH]c4ccccc34)cc2n1` are 5.29, 4.99, 4.63, 4.83 and less than 4.30.
Turning to `CC(=O)O[C@H]1C(=O)[C@@]2(C)[C@H]([C@H](OC(=O)c3ccccc3)[C@]3(O)C[C@H](OC(=O)[C@H](O)[C@@H](NC(=O)c4ccccc4)c4ccccc4)C(C)=C1C3(C)C)[C@]1(OC(C)=O)CO[C@@H]1C[C@@H]2O` [PACLITAXEL], the pIC50 in assay [1] was 8.77; in the assay on KB, 7.82; in assay [2], 6.92; in assay [3], 8.31.
With `COc1ccc(NC(=O)N(C)c2ccc3[nH]c(-c4n[nH]c5ccccc45)cc3n2)cc1`, the pIC50 is 8.10 in assay [1] and 7.20 in assay [3].
Regarding `CN(C(=O)c1ccc([N+](=O)[O-])cc1)c1ccc2[nH]c(-c3n[nH]c4ccccc34)cc2n1`, the pIC50 in assay [1] was 5.17; in the assay on KB, 4.70; in assay [2], 4.73; in assay [3], 4.70; with A549 it was 4.46.
`COc1ccc(S(=O)(=O)N(C)c2ccc3[nH]c(-c4n[nH]c5ccccc45)cc3n2)c(OC)c1`: the pIC50 in assay [1] was 5.29; with KB, 4.99; in assay [2], 4.97; in assay [3] it was 4.66; with A549, 4.59.
For `CN(C(=O)C(C)(C)C)c1ccc2[nH]c(-c3n[nH]c4ccccc34)cc2n1`, in that order: 5.30, 5.08, 4.65, 4.75 and 4.61.
The corresponding values for `CN(c1ccc2[nH]c(-c3n[nH]c4ccccc34)cc2n1)S(=O)(=O)c1ccccc1` are 5.43, 5.62, 4.92, 5.17 and 4.85.
The corresponding values for `Cc1ccc(S(=O)(=O)N(C)c2ccc3[nH]c(-c4n[nH]c5ccccc45)cc3n2)cc1` are 5.52, 5.02, 4.79, 4.88 and 4.57.
With `CN(C(=O)c1ccc(Br)cc1)c1ccc2[nH]c(-c3n[nH]c4ccccc34)cc2n1`, the pIC50 was 5.97 in assay [1]; 5.75 in the assay with KB; 5.46 in assay [2]; 5.21 in assay [3]; 5.37 in the assay on A549.
For `CN(c1ccc2[nH]c(-c3n[nH]c4ccccc34)cc2n1)S(=O)(=O)c1ccc(Cl)cc1`, in that order: 6.11, 5.08, 4.90, 5.22 and 4.74.
For `COc1ccc(S(=O)(=O)N(C)c2ccc3[nH]c(-c4n[nH]c5ccccc45)cc3n2)cc1OC`, in that order: 5.20, 5.00, 4.58, 4.78 and less than 4.30.
The corresponding values for `CN(C(=O)CCc1ccccc1)c1ccc2[nH]c(-c3n[nH]c4ccccc34)cc2n1` are 5.33, 5.13, 4.68, 4.95 and 4.74.
In the case of `COc1ccc(C(=O)N(C)c2ccc3[nH]c(-c4n[nH]c5ccccc45)cc3n2)cc1`, the pIC50 in assay [1] is 5.48; with KB it was 4.89; in assay [2], 4.63; in assay [3], 4.53; in the assay on A549, 4.84.
For `CCC(=O)N(C)c1ccc2[nH]c(-c3n[nH]c4ccccc34)cc2n1`, in that order: 5.21, 5.03, 4.48, 4.97 and 4.80.
The corresponding values for `COc1ccc(S(=O)(=O)N(C)c2ccc3[nH]c(-c4n[nH]c5ccccc45)cc3n2)cc1` are 5.36, 4.66, 4.89, 4.65 and 4.62.
As to `COc1ccc(OC)c(S(=O)(=O)N(C)c2ccc3[nH]c(-c4n[nH]c5ccccc45)cc3n2)c1`, the pIC50 in assay [1] is 6.08; with KB, 5.36; in assay [2], 5.37; in assay [3], 5.08; in the assay with A549, 4.71.
In the case of `CN(C(=O)c1ccccc1)c1ccc2[nH]c(-c3n[nH]c4cc(C#N)ccc34)cc2n1`, the pIC50 in assay [1] is 5.19; in the assay with KB, 4.68; in assay [2], less than 4.30; in assay [3] it was 4.62; with A549, 4.48.
The corresponding values for `CN(c1ccc2[nH]c(-c3n[nH]c4ccccc34)cc2n1)S(=O)(=O)c1ccc(Br)cc1` are 5.20, 5.15, 4.94, 5.01 and 4.71.
For `COc1cccc(C(=O)N(C)c2ccc3[nH]c(-c4n[nH]c5ccccc45)cc3n2)c1`, in that order: 5.85, 5.05, 4.66, 4.85 and 4.83.
The corresponding values for `CN(C(=O)c1ccc(F)cc1)c1ccc2[nH]c(-c3n[nH]c4ccccc34)cc2n1` are 5.92, 5.14, 5.04, 5.03 and 5.02.
